Experiments:
[1] = target: T1, Bone morphogenetic protein receptor type-2 (Homo sapiens) (UniProt Q13873); assay: Inhibition of BMPR2 at 1 uM
T1 sequence (whole entry): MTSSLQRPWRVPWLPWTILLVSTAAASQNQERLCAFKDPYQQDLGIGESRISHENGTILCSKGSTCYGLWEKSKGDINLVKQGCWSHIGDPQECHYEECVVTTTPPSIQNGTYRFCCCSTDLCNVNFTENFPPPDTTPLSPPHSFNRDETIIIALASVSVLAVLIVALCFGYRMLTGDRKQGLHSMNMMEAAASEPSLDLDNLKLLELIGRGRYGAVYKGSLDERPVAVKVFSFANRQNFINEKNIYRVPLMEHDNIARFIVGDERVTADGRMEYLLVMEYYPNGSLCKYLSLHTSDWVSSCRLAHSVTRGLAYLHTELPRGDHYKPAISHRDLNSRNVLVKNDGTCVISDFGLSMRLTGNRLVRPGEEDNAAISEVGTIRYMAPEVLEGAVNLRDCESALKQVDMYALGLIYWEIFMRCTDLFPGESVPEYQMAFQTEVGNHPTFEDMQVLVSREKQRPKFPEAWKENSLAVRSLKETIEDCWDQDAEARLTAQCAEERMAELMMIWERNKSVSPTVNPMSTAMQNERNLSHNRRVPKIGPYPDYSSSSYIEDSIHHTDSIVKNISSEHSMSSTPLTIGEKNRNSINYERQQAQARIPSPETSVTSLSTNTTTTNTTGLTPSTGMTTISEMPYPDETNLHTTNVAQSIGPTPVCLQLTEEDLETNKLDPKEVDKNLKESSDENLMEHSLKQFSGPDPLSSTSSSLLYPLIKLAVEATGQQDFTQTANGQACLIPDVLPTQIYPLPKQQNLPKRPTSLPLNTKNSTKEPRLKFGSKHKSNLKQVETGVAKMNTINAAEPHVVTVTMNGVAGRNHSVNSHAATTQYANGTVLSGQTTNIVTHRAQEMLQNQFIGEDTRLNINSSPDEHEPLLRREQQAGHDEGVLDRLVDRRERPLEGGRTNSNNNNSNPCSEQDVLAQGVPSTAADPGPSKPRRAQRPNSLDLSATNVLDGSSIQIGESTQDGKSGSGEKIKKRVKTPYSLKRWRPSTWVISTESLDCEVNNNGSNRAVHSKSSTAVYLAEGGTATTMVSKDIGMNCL

[2] = target: Cyclin-dependent kinase 3 (Homo sapiens) (UniProt Q00526); assay: Inhibition of CDK3 at 1 uM
[3] = target: SRSF protein kinase 2 (Homo sapiens) (UniProt P78362); assay: Inhibition of SRPK2 at 1 uM
[4] = target: Platelet-derived growth factor receptor alpha (Homo sapiens) (UniProt P16234); assay: Inhibition of PDGFRA at 1 uM
[5] = target: T2, Serine/threonine-protein kinase BRSK2 (Homo sapiens) (UniProt Q8IWQ3); assay: Inhibition of BRSK2 at 1 uM
T2 sequence (whole entry): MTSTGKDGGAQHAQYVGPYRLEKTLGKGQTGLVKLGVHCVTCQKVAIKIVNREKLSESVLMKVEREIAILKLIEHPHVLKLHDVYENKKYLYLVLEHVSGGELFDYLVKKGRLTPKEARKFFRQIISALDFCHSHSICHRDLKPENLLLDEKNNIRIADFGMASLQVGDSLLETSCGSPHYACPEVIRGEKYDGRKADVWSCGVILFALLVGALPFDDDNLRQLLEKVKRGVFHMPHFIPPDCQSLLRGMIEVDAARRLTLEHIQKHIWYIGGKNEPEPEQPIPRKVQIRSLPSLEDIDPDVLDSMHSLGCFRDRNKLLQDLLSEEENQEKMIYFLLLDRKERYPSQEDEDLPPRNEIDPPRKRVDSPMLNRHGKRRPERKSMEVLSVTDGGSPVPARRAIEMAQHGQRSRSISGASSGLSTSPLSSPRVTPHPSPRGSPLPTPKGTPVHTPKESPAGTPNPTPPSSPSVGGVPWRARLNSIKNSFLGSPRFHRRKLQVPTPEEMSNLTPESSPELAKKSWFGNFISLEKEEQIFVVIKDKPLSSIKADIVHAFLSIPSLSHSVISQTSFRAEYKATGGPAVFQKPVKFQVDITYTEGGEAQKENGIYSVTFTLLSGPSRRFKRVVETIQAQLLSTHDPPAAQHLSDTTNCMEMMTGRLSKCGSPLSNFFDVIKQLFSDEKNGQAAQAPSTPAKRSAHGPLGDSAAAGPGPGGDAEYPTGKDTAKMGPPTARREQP
How it was run: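 Ambit KINOMEscan screen at a single concentration across a 250–400 kinase panel, recorded as percent inhibition. Selectivity was expressed as S(90), the fraction of kinases inhibited >90%.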

[6] = target: Protein kinase C delta type (Homo sapiens) (UniProt Q05655); assay: Inhibition of PRKCD at 1 uM
[7] = target: Serine/threonine-protein kinase 26 (Homo sapiens) (UniProt Q9P289); assay: Inhibition of MST4 at 1 uM
[8] = target: Ribosomal protein S6 kinase alpha-2 (Homo sapiens) (UniProt Q15349); assay: Inhibition of RPS6KA2 N-terminal domain1 at 1 uM
[9] = target: Phosphatidylinositol 4-kinase beta (Homo sapiens) (UniProt Q9UBF8); assay: Inhibition of PIK4CB at 1 uM
[10] = target: Fibroblast growth factor receptor 3 (Homo sapiens) (UniProt P22607); assay: Inhibition of FGFR3 at 1 uM
How it was run: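 Single-concentration screen on the Ambit KINOMEscan platform, run against a panel of 250–400 kinases. Per-kinase inhibition was also summarized as S(90), the fraction of kinases inhibited by more than 90%.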

[11] = target: ALK tyrosine kinase receptor (Homo sapiens, UniProt Q9UM73); assay: Inhibition of ALK by time-resolved fluorescence assay
How it was run: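 Baculovirus-expressed ALK (30 ng/ml) on plates coated with GST–PLC-gamma substrate in TBS. Reaction ran 15 min at 37 °C. Europium-labeled anti-phosphotyrosine antibody was added for 1 h at 37 °C, then enhancement solution for 30 min, and TRF was read. IC50 came from a variable-slope sigmoidal fit of % inhibition vs log concentration.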

[12] = target: T3, Serine/threonine-protein kinase 17B (Homo sapiens) (UniProt O94768); assay: Inhibition of DRAK2 at 1 uM
T3 sequence (whole entry): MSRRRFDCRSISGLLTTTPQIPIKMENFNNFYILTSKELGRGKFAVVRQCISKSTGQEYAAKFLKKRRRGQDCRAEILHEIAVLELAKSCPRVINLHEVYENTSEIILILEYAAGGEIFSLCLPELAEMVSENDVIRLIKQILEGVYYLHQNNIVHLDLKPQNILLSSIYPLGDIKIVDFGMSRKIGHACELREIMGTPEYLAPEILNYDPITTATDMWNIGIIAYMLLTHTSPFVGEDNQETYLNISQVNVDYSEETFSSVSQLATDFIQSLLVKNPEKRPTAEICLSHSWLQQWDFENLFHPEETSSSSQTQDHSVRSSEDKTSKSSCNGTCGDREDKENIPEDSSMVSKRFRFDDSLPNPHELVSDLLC

Sequence of Protein kinase C delta type (Homo sapiens) (Q05655 whole entry, looked up): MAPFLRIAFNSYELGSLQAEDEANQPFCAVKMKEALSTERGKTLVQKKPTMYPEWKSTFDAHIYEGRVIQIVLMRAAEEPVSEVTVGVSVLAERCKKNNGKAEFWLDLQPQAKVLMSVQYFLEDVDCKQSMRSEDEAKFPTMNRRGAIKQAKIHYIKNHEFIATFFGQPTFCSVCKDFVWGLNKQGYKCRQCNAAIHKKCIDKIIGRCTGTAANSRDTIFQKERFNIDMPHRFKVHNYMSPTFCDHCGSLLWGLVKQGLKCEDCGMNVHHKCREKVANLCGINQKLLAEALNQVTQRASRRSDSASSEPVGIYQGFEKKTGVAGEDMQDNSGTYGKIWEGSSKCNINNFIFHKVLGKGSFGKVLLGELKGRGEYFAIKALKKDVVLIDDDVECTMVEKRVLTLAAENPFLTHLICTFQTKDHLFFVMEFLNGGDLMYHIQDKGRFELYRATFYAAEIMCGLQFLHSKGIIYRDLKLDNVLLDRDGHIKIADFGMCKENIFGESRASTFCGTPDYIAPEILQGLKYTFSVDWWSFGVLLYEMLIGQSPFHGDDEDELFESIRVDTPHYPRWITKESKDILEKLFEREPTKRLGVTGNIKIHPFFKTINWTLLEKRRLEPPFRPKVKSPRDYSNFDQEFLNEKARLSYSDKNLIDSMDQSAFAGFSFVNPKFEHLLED
Sequence of Fibroblast growth factor receptor 3 (Homo sapiens) (P22607 23-806 limits assumed): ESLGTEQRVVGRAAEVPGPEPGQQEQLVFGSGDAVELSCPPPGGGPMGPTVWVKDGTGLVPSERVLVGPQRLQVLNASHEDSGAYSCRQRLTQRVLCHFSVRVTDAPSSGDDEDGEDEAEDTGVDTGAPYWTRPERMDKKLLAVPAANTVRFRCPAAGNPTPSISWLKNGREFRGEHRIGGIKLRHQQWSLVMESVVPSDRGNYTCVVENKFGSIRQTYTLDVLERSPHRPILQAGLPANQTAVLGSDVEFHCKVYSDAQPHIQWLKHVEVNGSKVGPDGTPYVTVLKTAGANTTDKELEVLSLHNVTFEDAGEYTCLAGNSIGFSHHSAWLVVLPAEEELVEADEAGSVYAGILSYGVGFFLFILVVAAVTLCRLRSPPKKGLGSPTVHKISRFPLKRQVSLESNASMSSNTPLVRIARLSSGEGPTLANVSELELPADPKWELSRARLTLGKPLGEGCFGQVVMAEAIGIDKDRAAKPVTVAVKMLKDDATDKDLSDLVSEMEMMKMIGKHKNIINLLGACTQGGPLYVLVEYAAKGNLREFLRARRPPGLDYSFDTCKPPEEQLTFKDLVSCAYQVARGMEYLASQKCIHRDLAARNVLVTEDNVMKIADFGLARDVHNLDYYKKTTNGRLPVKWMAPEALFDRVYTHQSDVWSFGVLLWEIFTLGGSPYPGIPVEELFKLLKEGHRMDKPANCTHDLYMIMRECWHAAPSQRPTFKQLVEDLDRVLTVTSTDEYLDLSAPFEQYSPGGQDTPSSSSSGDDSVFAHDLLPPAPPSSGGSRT
Sequence of ALK tyrosine kinase receptor (Q9UM73 whole entry): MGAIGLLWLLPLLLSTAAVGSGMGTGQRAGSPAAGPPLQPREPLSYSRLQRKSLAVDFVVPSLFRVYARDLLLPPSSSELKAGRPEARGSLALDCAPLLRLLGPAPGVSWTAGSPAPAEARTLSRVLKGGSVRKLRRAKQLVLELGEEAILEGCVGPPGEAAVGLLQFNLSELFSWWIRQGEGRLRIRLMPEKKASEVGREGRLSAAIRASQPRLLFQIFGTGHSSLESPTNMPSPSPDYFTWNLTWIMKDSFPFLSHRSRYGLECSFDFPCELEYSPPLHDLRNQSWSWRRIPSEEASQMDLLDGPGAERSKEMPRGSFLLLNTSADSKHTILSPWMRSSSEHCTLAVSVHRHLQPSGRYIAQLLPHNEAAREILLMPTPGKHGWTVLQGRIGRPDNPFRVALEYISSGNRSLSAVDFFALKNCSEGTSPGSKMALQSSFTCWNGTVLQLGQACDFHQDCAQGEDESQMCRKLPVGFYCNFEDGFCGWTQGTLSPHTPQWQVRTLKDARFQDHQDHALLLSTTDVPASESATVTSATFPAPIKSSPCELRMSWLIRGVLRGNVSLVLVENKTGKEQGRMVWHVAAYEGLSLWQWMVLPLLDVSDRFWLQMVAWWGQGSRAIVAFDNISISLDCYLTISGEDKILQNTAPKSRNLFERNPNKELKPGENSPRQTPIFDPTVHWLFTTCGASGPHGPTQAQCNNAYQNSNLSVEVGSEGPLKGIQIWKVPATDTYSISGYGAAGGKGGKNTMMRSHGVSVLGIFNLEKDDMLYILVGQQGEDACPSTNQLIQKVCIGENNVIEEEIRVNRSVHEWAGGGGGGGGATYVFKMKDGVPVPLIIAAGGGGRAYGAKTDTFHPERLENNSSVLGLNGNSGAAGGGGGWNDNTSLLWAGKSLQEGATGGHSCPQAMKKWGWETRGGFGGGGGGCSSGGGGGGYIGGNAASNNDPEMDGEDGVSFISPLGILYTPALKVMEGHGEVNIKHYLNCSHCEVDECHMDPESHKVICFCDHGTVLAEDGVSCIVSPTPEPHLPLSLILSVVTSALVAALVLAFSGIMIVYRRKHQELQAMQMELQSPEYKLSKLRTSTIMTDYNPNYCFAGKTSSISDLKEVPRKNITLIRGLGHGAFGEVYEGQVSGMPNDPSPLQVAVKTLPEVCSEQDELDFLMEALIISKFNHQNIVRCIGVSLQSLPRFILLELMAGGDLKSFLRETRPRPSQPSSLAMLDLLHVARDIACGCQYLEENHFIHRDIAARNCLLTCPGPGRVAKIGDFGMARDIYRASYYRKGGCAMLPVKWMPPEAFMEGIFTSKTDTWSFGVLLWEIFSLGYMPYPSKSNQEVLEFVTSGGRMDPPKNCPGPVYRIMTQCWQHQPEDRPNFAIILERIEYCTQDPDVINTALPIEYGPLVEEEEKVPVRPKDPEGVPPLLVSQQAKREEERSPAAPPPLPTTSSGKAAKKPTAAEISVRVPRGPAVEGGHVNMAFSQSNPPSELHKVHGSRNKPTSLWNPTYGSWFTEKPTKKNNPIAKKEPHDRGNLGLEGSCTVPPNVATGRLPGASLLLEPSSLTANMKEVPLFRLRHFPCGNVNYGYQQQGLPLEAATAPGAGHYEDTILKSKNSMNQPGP
Sequence of Serine/threonine-protein kinase 26 (Homo sapiens) (Q9P289 2-416 limits assumed): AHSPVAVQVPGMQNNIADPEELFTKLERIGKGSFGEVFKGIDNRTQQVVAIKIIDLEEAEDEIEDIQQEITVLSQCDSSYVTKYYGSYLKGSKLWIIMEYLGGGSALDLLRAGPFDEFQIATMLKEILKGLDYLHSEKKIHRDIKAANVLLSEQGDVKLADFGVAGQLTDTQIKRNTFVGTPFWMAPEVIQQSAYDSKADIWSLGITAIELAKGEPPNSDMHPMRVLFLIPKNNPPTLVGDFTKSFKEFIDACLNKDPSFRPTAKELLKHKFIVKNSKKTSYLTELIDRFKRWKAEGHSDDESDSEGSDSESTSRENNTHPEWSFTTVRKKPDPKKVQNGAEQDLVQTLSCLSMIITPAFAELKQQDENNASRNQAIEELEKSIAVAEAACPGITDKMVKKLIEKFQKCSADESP
Sequence of Ribosomal protein S6 kinase alpha-2 (Homo sapiens) (Q15349 whole entry, the tested form may be a part): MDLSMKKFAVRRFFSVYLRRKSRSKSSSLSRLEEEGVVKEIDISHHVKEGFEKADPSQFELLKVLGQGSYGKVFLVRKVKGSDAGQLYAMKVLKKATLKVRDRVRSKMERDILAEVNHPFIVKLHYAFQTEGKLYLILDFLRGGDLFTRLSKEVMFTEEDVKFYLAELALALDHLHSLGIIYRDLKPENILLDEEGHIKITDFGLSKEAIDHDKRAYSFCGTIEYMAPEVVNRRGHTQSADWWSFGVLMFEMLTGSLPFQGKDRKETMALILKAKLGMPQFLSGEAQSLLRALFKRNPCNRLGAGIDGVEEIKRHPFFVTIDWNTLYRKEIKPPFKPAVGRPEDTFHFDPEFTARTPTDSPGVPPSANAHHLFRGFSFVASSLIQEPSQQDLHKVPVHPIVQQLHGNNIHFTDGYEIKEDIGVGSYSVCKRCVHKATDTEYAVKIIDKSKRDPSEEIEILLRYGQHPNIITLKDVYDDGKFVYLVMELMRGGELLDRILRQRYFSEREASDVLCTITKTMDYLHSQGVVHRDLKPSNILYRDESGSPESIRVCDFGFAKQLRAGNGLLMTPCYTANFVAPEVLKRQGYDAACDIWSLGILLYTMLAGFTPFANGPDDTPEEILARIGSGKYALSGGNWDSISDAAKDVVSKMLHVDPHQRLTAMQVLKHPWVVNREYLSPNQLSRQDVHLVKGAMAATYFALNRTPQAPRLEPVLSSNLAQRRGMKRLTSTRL
Sequence of Phosphatidylinositol 4-kinase beta (Homo sapiens) (Q9UBF8 2-816 limits assumed): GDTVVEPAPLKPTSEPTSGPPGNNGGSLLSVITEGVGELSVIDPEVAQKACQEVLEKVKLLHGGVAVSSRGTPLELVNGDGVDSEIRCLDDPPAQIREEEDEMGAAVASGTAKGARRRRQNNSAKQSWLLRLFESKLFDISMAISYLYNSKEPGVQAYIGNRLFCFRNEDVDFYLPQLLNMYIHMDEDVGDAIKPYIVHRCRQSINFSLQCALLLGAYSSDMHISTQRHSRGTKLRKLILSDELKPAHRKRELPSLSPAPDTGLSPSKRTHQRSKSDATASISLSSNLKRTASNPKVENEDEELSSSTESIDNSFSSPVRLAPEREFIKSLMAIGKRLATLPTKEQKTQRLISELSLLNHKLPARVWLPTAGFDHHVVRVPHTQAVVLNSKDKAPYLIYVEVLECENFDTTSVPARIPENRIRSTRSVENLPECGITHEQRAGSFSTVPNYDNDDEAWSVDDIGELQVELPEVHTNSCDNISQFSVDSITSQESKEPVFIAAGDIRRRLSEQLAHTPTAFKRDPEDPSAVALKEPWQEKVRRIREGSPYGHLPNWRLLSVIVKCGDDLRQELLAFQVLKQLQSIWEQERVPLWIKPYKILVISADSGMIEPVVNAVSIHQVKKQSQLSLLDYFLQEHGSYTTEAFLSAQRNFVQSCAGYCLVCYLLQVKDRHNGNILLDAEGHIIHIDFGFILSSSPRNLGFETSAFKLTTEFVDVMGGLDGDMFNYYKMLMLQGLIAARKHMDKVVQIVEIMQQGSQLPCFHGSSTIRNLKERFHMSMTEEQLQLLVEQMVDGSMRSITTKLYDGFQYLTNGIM

Row | SMILES | inhibition [1] [%] | inhibition [2] [%] | inhibition [3] [%] | inhibition [4] [%] | inhibition [5] [%] | inhibition [6] [%] | inhibition [7] [%] | inhibition [8] [%] | inhibition [9] [%] | inhibition [10] [%] | IC50 [11] [nM] | inhibition [12] [%]
1 | CN1CCN(c2ccc(-c3cnc4c(c3)N(Cc3cc(F)ccc3F)CCN4)cn2)CC1 | < 50 | < 50 | < 50 | < 50 | < 50 | < 50 | < 50 | < 50 | < 50 | < 50 | 33 | < 50
2 | CC(=O)N1CCN(c2cc(-c3cnc4c(c3)N(Cc3cc(Cl)ccc3C(F)(F)F)CCN4)ccn2)CC1 | < 50 | < 50 | < 50 | < 50 | < 50 | < 50 | < 50 | < 50 | < 50 | < 50 | 17 | < 50
3 | CN1CCN(c2ccc(-c3cnc4c(c3)N(Cc3c(F)ccc(F)c3Cl)CCN4)cn2)CC1 | < 50 | < 50 | < 50 | < 50 | < 50 | < 50 | < 50 | < 50 | < 50 | < 50 |  | < 50
4 | FC(F)(F)c1ccc(Cl)cc1CN1CCNc2ncc(-c3ccnc(N4CCNCC4)c3)cc21 | < 50 | < 50 | < 50 | < 50 | < 50 | < 50 | < 50 | < 50 | < 50 | < 50 | 10 | < 50
5 | CN1CCN(c2ccc(-c3cnc4c(c3)N(Cc3cc(Cl)ccc3Cl)CCN4)cn2)CC1 | < 50 | < 50 | < 50 | < 50 | < 50 | < 50 | < 50 | < 50 | < 50 | < 50 | 11 | < 50
6 | O=C(c1ccc(-c2cnc3c(c2)N(Cc2cc(Cl)ccc2C(F)(F)F)CCN3)cc1)N1CCC(N2CCCC2)CC1 |  |  |  | < 50 | 63.8 | < 50 | < 50 | < 50 | < 50 | < 50 | 10 | 
7 | O=C(O)c1ccc(-c2cnc3c(c2)N(Cc2cc(Cl)ccc2C(F)(F)F)CCN3)cc1 |  |  |  | < 50 | < 50 | < 50 | < 50 | < 50 | < 50 | < 50 | 1300 | 
8 | CN1CCN(c2ccc(-c3cnc4c(c3)N(Cc3cc(Cl)ccc3C(F)(F)F)CCN4)cn2)CC1 | < 50 | < 50 | < 50 | < 50 | < 50 | < 50 | < 50 | < 50 | < 50 | < 50 |  | < 50
9 | O=C(c1ccc(-c2cnc3c(c2)N(Cc2cc(Cl)ccc2C(F)(F)F)CCN3)cc1)N1CCCCC1 |  |  |  | < 50 | < 50 | < 50 | < 50 | < 50 | < 50 | < 50 | 121 | 
10 | COC1CCN(C(=O)c2ccc(-c3cnc4c(c3)N(Cc3cc(Cl)ccc3C(F)(F)F)CCN4)cc2)CC1 |  |  |  | < 50 | < 50 | < 50 | < 50 | < 50 | < 50 | < 50 | 40 | 

— ChEMBL document CHEMBL1165965, “Synthesis and structure-activity relationships of 1,2,3,4-tetrahydropyrido[2,3-b]pyrazines as potent and selective inhibitors of the anaplastic lymphoma kinase” (Bioorg Med Chem, 2010)
